Assays:
Format in all cases: functional
DU-145 = experiment: Growth inhibition of human DU145 cells at 100 uM after 72 hrs y MTT assay
Summary of the method: (§1)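 Log-phase cells in supplemented DMEM (10% FBS, 4 mM glutamine, antibiotics; 37 °C, 5% CO2) were plated in duplicate at 2500–4000 cells/well. Compound was added 24 h later at a fixed 100 µM, from 40 mM DMSO stocks. After 72 h, MTT absorbance was read at 540 nm and expressed as percent growth inhibition; 100% means total inhibition.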

HT-29 = experiment: Growth inhibition of human HT-29 cells at 100 uM after 72 hrs y MTT assay; summary of the method: as §1
[1] = Growth inhibition of human BE(2)-C cells at 100 uM after 72 hrs y MTT assay; summary of the method: as §1
[2] = Growth inhibition of human SJ-G2 cells at 100 uM after 72 hrs y MTT assay; summary of the method: as §1
MCF7 = experiment: Growth inhibition of human MCF7 cells at 100 uM after 72 hrs y MTT assay; summary of the method: as §1
A2780 = experiment: Growth inhibition of human A2780 cells at 100 uM after 72 hrs y MTT assay; summary of the method: as §1
SW480 = experiment: Growth inhibition of human SW480 cells at 100 uM after 72 hrs y MTT assay; summary of the method: as §1
NCI-H460 = experiment: Growth inhibition of human H460 cells at 100 uM after 72 hrs y MTT assay; summary of the method: as §1
A-431 = experiment: Growth inhibition of human A431 cells at 100 uM after 72 hrs y MTT assay; summary of the method: as §1

| Compound | inhibition of growth at 100 µM (DU-145; Homo sapiens, DU-145, 72 h, read-out: GI) [%] | growth inhibition (GI) (HT-29) [%] | growth inhibition (GI) [1] [%] | growth inhibition (GI) [2] [%] | growth inhibition (GI) (MCF7) [%] | inhibition of growth at 100 µM (A2780; Homo sapiens, A2780, 72 h, read-out: GI) [%] | growth inhibition (GI) (SW480) [%] | growth inhibition (GI) (NCI-H460) [%] | growth inhibition (GI) (A-431) [%] | growth inhibition (GI) (DU-145) [%] | inhibition of growth at 100 µM (HT-29; Homo sapiens, HT-29, 72 h, read-out: GI) [%] | inhibition of growth at 100 µM ([1]; Homo sapiens, BE(2)-C, 72 h, read-out: GI) [%] | inhibition of growth at 100 µM ([2]; Homo sapiens, SJ-G2, 72 h, read-out: GI) [%] | inhibition of growth at 100 µM (MCF7; Homo sapiens, MCF7, 72 h, read-out: GI) [%] | growth inhibition (GI) (A2780) [%] | inhibition of growth at 100 µM (SW480; Homo sapiens, SW480, 72 h, read-out: GI) [%] |
| --- | --- | --- | --- | --- | --- | --- | --- | --- | --- | --- | --- | --- | --- | --- | --- | --- |
| CC1OC1CO[C@H]1OC(=O)[C@H]2[C@@H]1[C@@H]1CC[C@H]2O1 (stereo in doubt; 23) | 37 | 75 | 54 | 88 | 61 | 55 | 41 | 24 | 35 |  |  |  |  |  |  |  |
| CC1OC1CO[C@H]1OC(=O)[C@H]2[C@@H]1[C@@H]1CC[C@H]2O1 (stereo in doubt; 24) |  |  |  |  |  |  |  | 9 | 17 | 20 | 68 | 53 | 79 | 46 | 58 | 37 |
